From PubChem BioAssay
V1R ag counter = counter-screen for oxytocin receptor agonists: human V1a receptor agonists. CHO-V1R cells, Fluo-8 calcium fluorescence, agonist mode; 0% DMSO, 100% 3 nM vasopressin. activation, % at 3 µM. P37288. 0.25% of 320,000 active;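 active means activation above the mean activation of all tested compounds plus 3 SD, per screening run, cut at about 20% in these data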;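 further: signal is peak over basal fluorescence ratio across a 100 second FLIPR read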
Target sequence (P37288 whole entry, looked up): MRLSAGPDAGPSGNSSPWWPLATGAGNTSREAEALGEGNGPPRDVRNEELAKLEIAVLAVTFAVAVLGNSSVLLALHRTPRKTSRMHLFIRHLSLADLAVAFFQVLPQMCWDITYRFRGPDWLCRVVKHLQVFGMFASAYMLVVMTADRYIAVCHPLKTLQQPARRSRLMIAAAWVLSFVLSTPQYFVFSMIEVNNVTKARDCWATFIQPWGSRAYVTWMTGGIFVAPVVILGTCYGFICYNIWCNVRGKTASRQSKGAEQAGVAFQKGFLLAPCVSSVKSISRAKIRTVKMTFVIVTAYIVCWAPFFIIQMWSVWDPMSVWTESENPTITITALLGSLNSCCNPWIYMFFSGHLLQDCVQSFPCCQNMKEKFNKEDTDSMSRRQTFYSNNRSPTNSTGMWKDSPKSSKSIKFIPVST
OXTR ag = human OXTR agonism; activation, % at 3 µM; CHO-OTR cells, Fluo-8 calcium fluorescence; normalized: DMSO 0%, oxytocin 100%; 0.32% of 320,000 active; AID 2435; P30559;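 active means activation above the mean of all tested compounds plus 3 SD, cutoff set per screening run, cut at about 20% in these data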;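 further: peak over basal fluorescence ratio from a 100 s FLIPR kinetic read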
OXTR potentiate = potentiators of human oxytocin receptor; P30559; CHO-OTR cells, Fluo-8 calcium fluorescence, potentiator mode; 0% = oxytocin EC15, 100% = EC100; activation, % at 3 µM; 0.061% of 320,000 active; AID 2445;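 active means activation above that plate's cutoff, the mean activation of tested compounds plus 3 SD, cut at about 6.6% in these data, passing the limit was not always enough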;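 further: 100% uses oxytocin at 75 nM as the full agonist control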
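Replication – single well per compound, singlicate · Assay system – CHO cell line stably expressing human OTR · Timing – 6 min pre-incubation, 100 s read · Measure – normalized max/min fluorescence ratio, % activation · Doses – 3.0 µM, one dose · Detection – Fluo-8 calcium dye fluorescence · Probe or stimulus – oxytocin near EC15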
TRPML3 agonist = agonists of human TRPML3 channel; Q8TDD5; HEK293 TRPML3-YFP, Fluo-8 calcium fluorescence; 100% = the carbachol control signal; activation, % at 3 µM; 0.29% of 220,000 active; AID 1448;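 active means activation above its plate's cutoff, the mean activation of the plate's test wells plus 3 SD, cut at about 12% in these data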;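 further: 0% = DMSO only wells and 100% = carbachol wells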
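Test system: TRPML3-YFP stable HEK293 cells. Doses: single point at 3 µM. Incubation: dye loading 1 h 37 °C then 30 min ambient, 125 s read. Signal: Fluo-8 calcium dye fluorescence, ex 470-495, em 515-575 nm. Measure: percent activation from peak-to-basal fluorescence ratio, scaled between DMSO and carbachol.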
TRPN1 ag = zebrafish TRPN1 (NompC) channel agonism; HEK293 zebrafish TRPN1-YFP, Fluo-8 calcium fluorescence; 100% = response to 87 µM carbachol; 0.18% of 220,000 active; AID 1424; activation, % at 3 µM;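 active means activation above its plate's cutoff, the mean activation of test wells on that plate plus 3 SD, cut at about 19% in these data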;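 further: 0% = DMSO alone and 100% = 87 µM carbachol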
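Material – zebrafish TRPN1-YFP in HEK293 cells · Doses – 3 µM single point · Schedule – dye 1 h 37 °C plus 30 min RT · Signal – Fluo-8 calcium fluorescence, excitation 470-495 nm, emission 515-575 nm · Read-out – % activation versus carbachol response · Control set – carbachol high, DMSO low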
TRPN1 counter = zebrafish TRPN1 agonism as TRPML3 agonist counter-screen; shares compounds with TRPML3 agonist; HEK293 zebrafish TRPN1-YFP, Fluo-8 calcium fluorescence; scaled: carbachol wells 100%, DMSO wells 0%; activation, % at 3 µM; 10% of 310 active;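 active means mean activation over replicates above a set limit taken from the earlier TRPN1 channel primary screen, cut at about 19% in these data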;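 further: 100% = carbachol and 0% = 0.3% DMSO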
TRPML3 ag conf = human TRPML3 agonism, confirmation; activation, % at 3 µM; HEK293 TRPML3-YFP, Fluo-8 calcium fluorescence; 100% set by carbachol, 0% by DMSO; 80% of 310 active; shares compounds with TRPML3 agonist;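 active means activation above a set limit derived from the earlier primary screen, cut at about 12% in these data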
The depositor's hits bear a star. Shown are actives, neighbours in structure and some others; about 0.58% of the full set was active somewhere.

How did CCC(Oc1cc(Cl)ccc1Cl)C(=O)NN1C(=O)C2C3CCC(C3=C(C)C)C2C1=O (stereo not given) do in these assays?
V1R ag counter: -0.9; OXTR ag: -0.9; OXTR potentiate: -8.9; TRPML3 agonist: 33.6*; TRPN1 ag: 0.4; TRPN1 counter: 2.3; TRPML3 ag conf: 73.0*

Results for O=C(Nc1nc(-c2ccc3ccccc3c2)cs1)C1CCN(S(=O)(=O)c2cccs2)CC1 ?
V1R ag counter: 0.3; OXTR ag: -0.8; OXTR potentiate: -5.2; TRPML3 agonist: 19.0*; TRPN1 ag: -0.3; TRPN1 counter: 3.0; TRPML3 ag conf: 52.0*

Results for O=C(C1CCN(S(=O)(=O)N2CCOCC2)CC1)N1CCOCC1 ?
V1R ag counter: 0.7; OXTR ag: -0.4; OXTR potentiate: 0.9; TRPML3 agonist: 16.1*; TRPN1 ag: 0.7; TRPN1 counter: 0.5; TRPML3 ag conf: 0.8

Results for CCOc1cccc(C(=O)NC2CCCCC2)c1 ?
V1R ag counter: -0.5; OXTR ag: -0.8; OXTR potentiate: -6.4; TRPML3 agonist: -0.2; TRPN1 ag: -0.4

How did Nc1c(C=C2C=CC(=O)C=C2)c(=O)nc2sc(CC(=O)N3CCOCC3)nn12 do in these assays?
V1R ag counter: 1.1; OXTR ag: 0.1; OXTR potentiate: -3.5

Results for N#C/C(=C\c1cn(CCOc2ccccc2)c2ccccc12)C(=O)NCC1CCCO1 (stereo not given) ?
V1R ag counter: 3.5; OXTR ag: 2.0; OXTR potentiate: -7.6; TRPML3 agonist: 25.1*; TRPN1 ag: -0.1; TRPN1 counter: 0.5; TRPML3 ag conf: 10.8

What do the screens show for `Cc1ccc(NC(=O)C2CCC(CNC(=O)[C@@H]3Cc4ccccc4CN3)CC2)cc1` (stereo not given in full)?
V1R ag counter: 3.0; OXTR ag: -0.6; OXTR potentiate: -4.7

How did C=CCN1C(=O)/C(=C/c2ccc(OC(C)=O)c(OCC)c2[N+](=O)[O-])SC1=S do in these assays?
TRPML3 agonist: 12.2*; TRPN1 ag: 18.5; TRPN1 counter: 19.2*; TRPML3 ag conf: 7.0

What do the screens show for `O=[N+]([O-])c1ccc(/C=[N+](\[O-])CCO)o1`?
V1R ag counter: 0.6; OXTR ag: 2.1; OXTR potentiate: -1.0; TRPML3 agonist: 0.8; TRPN1 ag: 0.3

How did O=S(=O)(Nc1ccccc1N1CCCCC1)c1ccc(Cl)s1 do in these assays?
V1R ag counter: -1.9; OXTR ag: -1.2; OXTR potentiate: -0.6; TRPML3 agonist: 139.3*; TRPN1 ag: -2.9; TRPN1 counter: -1.7; TRPML3 ag conf: 109.5*

How did Brc1ccccc1CN1CCN(Cc2c[nH]c3ccccc23)CC1 do in these assays?
V1R ag counter: 2.1; OXTR ag: 5.4; OXTR potentiate: -11.9

Results for O=S(=O)(c1cnc(Cl)c(Br)c1)N1CCc2ccccc21 ?
V1R ag counter: -0.8; OXTR ag: 0.0; OXTR potentiate: -2.7; TRPML3 agonist: 14.2*; TRPN1 ag: -2.5; TRPN1 counter: -1.7; TRPML3 ag conf: 50.0*

What do the screens show for `COc1ccc(C2c3c(-c4cc(Cl)c(C)cc4O)n[nH]c3C(=O)N2Cc2cccnc2)cc1OC` (stereo not given)?
V1R ag counter: 0.2; OXTR ag: 1.8; OXTR potentiate: -7.2; TRPML3 agonist: -0.1; TRPN1 ag: 0.1

What do the screens show for `CC(=O)Nc1ccc(OCC(O)Cn2c3ccccc3c3ccccc32)cc1` (stereo not given)?
V1R ag counter: 20.0; OXTR ag: 17.1; OXTR potentiate: -15.8; TRPML3 agonist: 2.6; TRPN1 ag: 8.1

What do the screens show for `CCOc1ccc(-c2cc(C(=O)N3CCC(C)CC3)c3ccccc3n2)cc1`?
V1R ag counter: -0.8; OXTR ag: -0.1; OXTR potentiate: 0.1
